Experimental data gathered from unrelated publications.
Compare with care: the assays were run in different laboratories.

Structure (SMILES) | target or system | test | setting | quantity | value
CCN(O)N=Nc1ccc(S(=O)(=O)Nc2nccs2)cc1 | – | DPPH scavenging, absorbance | 60 µg/mL | inhibition | 9.02%
C[C@@H](O)[C@H]1C(=O)N2C(C(=O)O)=C(S[C@@H]3CN[C@H](C(=O)N(C)C)C3)[C@H](C)[C@H]12 | Serratia fonticola | microbial growth, broth dilution | clinical isolate | MIC | 32 µg/mL
O=C1O[C@H]([C@@H](O)CO)C(O)=C1O | – | DPPH scavenging | 12.5 µg/mL | inhibition | 38.9%
Cc1cccc(N(O)N=Nc2ccc(S(=O)(=O)Nc3cc(C)on3)cc2)c1 | – | DPPH scavenging, absorbance | 180 µg/mL | inhibition | 34.7%
Oc1ccc(Br)cc1C=NCCN1CCOCC1 | – | DPPH scavenging, absorbance | 120 µM | inhibition | 28.6%
COc1cc(C=CC(=O)CC(c2ccc([N+](=O)[O-])cc2)n2ccnc2)ccc1O (stereo not drawn) | – | DPPH scavenging | 50 µg/mL | inhibition | 61.4%
COc1ccc(-c2ccc(-c3ccc(C(=N)N)nc3)s2)cc1 | 786-0 | cell growth or viability | – | GI50 | 1880 nM
CNC(=O)c1cc(Oc2ccc(NC(=O)Nc3ccc(Cl)c(C(F)(F)F)c3)cc2)ccn1 | Salmonella | microbial growth | clinical isolate | MIC | > 100 µM
COc1cc(C=CC(=O)CC(c2ccc(N(C)C)cc2)n2ccnc2)ccc1O (stereo not drawn) | – | DPPH scavenging | 12.5 µg/mL | inhibition | 42.7%
CN(O)N=Nc1ccc(S(=O)(=O)Nc2nccs2)cc1 | – | DPPH scavenging, absorbance | 120 µg/mL | inhibition | 16.4%
COc1cc(C=Cc2cc(-c3ccccc3)nc(O)n2)ccc1O | – | DPPH scavenging | 50 µg/mL | inhibition | 61.6%
O=C1O[C@H]([C@@H](O)CO)C(O)=C1O | – | DPPH scavenging, absorbance | 80 µM | inhibition | 53.7%
